Only some compounds are listed: those with a hit (about 1.1% of all), similar ones and a draw of the others.
iPSC survival up: hiPSC single-cell survival enhancement. AID 602274. ATPlite luminescence; 100% = ROCK inhibitor wells, 0% = DMSO. survival enhancement, % at 20 µM. actives 0.044% (n = 360,000); in the data active means survival enhancement above about 18%;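 further: cells exposed to compounds for 16 hours before the ATP read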
FAS-TE inh: inhibitors of human fatty acid synthase thioesterase domain. actives 0.67% (n = 360,000). recombinant FAS-TE, OMFH fluorogenic substrate, fluorescence endpoint. inhibition, % at 15 µM;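 active means compounds whose normalised, plate-corrected inhibition of enzyme fluorescence in the single-dose primary screen is 50% or more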;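 further: 0% = DMSO with enzyme and 100% = substrate without enzyme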
SENP1 inh: inhibitors of human SENP1 SUMO protease catalytic domain. actives 0.21% (n = 360,000). AID 624204. recombinant SENP1 catalytic domain, CyPet-SUMO1-YPet FRET cleavage. inhibition, % at 10 µM;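 active means inhibition at least 30% at 10 µM, raw YFP signal under a set limit, fluorescence ratio 0.5 to 1.5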;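 further: 0% = enzyme with DMSO and 100% = no enzyme wells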
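system = hSENP1 catalytic domain, recombinant | reagent = SFCypet-SUMO1-SFYpet substrate at 25 nM | doses = one dose per compound, 10 µM, 0.5% DMSO | incubation = enzyme reaction for 50 min at room temperature, dark | measured by = FRET, CFP and YFP emission | controls = no-enzyme low, enzyme-DMSO high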
ABCB6 inh 2: human ABCB6 transporter inhibition; Q9NP58; K562-ABCB6 porphyrin accumulation, flow cytometry, 1 h; hits give low values; fluorescence ratio to DMSO, % at 10 µM; actives 0.19% (n = 360,000); AID 602162;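 active means fluorescence ratio to DMSO below 75%, the collection mean minus 3 SD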;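 further: signal is porphyrin accumulated inside mitochondria; 100% equals median channel fluorescence of DMSO control wells; lower ratio means ABCB6 inhibition with less porphyrin fluorescence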
SENP1 conf: confirmation of human SENP1 SUMO protease inhibitors; shares compounds with SENP1 inh; recombinant SENP1, CyPet-SUMO1-YPet FRET cleavage; inhibition, % at 10 µM; actives 34% (n = 520); in the data active means inhibition mostly above about 35%, no sharp cut-off; inactive means mostly below about 32%;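 further: 0% = enzyme with DMSO and 100% = no enzyme control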
SENP1 kinetic: confirmation of human SENP1 SUMO protease inhibitors, kinetic; AID 651690; inhibition, % at 10 µM; actives 26% (n = 520); shares compounds with SENP1 inh; recombinant SENP1, CyPet-SUMO1-YPet FRET kinetic cleavage; in the data active means inhibition mostly above about 32%, no sharp cut-off; inactive means mostly below about 29%;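 further: 0% = DMSO with enzyme and 100% = no enzyme substrate only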
* hit, by the source's call; . = no result given.

SMILES	iPSC survival up	FAS-TE inh	SENP1 inh	ABCB6 inh 2	SENP1 conf	SENP1 kinetic
CC(C(=O)Nc1ccccc1Br)c1ccc([N+](=O)[O-])cc1 (stereo not drawn)	2	8	1	99	.	.
COc1ccc(N(CC(=O)N2CCOCC2)S(C)(=O)=O)cc1	0	-4	1	103	.	.
Cc1cc(C(=O)NCc2ccccc2F)c2ccccc2n1	0	-4	43*	101	51*	41*
COc1cccc(CC(NC(C)=O)C(=O)NC2CCN(C(=O)c3ccncc3)CC2)c1OC (stereo not drawn)	0	-4	0	99	.	.
CC(C)C[C@@H](C(=O)NCc1ccco1)N1C(=O)N2CCc3c([nH]c4ccccc34)[C@@]2(C)C1=O	-1	16	-23	103	.	.
CC(=O)C1=C(C)N=c2s/c(=C/c3ccc4c(c3)OCO4)c(=O)n2C1c1ccc(N(C)C)cc1 (stereo not drawn)	0	-21	65*	195	32	18
Cc1cc(C)n2[nH]c(=O)cc2n1	-2	-5	2	98	.	.
Cc1ccc(-c2[nH]ncc2/C=N/n2c(COc3ccccc3)nc3ccccc3c2=O)cc1	0	-10	2	90	.	.
O=C(Cc1csc(NC(=O)Nc2cccc(Cl)c2)n1)NC1CCCC1	0	-2	2	103	.	.
Cc1nc2ccc(NS(=O)(=O)c3c(F)cc(F)cc3Br)cc2s1	0	-5	44*	85	18	17
N#C/C(=C\c1ccc(/C=C(/C#N)c2nn(CCO)c(N)c2C#N)cc1)c1nn(CCO)c(N)c1C#N	7	-10	38*	96	33	27
COc1cccc(NC2=Nc3cccc4cccc2c34)c1	0	0	81*	96	55*	33*
CCOC(=O)/C(C#N)=C/C=C1\C=Cc2ccccc2N1CC	2	10	52*	132	71*	39*
CN(C)S(=O)(=O)c1cccc(C(=O)Nc2cc3c(cc2C(=O)O)OCCCO3)c1	-1	0	1	100	.	.
O=C(O)c1ccc(N/N=C/c2ccc(-c3cccc(Cl)c3)o2)cc1	0	26	-46	96	.	.
COc1cc(S(=O)(=O)Nc2ccc3nc(C)sc3c2)ccc1NC(C)=O	3	-7	36*	95	20	16
O=C(NC(Cc1ccccc1)C(=O)O)/C(=C\c1ccc([N+](=O)[O-])cc1)NC(=O)c1ccco1 (stereo not drawn)	0	12	33*	107	2	4
C[C@@H](C(=O)OCC(=O)c1ccc(F)c(F)c1)N1C(=O)C2CCCCC2C1=O (stereo partly drawn)	0	-1	1	89	.	.

Bioassay records from PubChem BioAssay.
